One assay relates to A549. In words: Cytotoxicity against human A549 cells. Type of assay: functional. The following applies: read-out: ED50 (the source's name).
A further assay deals with SK-OV-3. In words: Cytotoxicity against human SKOV3 cells. Type of assay: functional. The settings on record: read-out: ED50 (the source's name).
The subject of the next assay is SK-MEL-2. In words: Cytotoxicity against human SK-MEL-2 cells. It is filed as functional. The following applies: read-out: ED50 (the source's name).
Another assay relates to XF498. The assay is described as follows: Cytotoxicity against human XF498 cells. Type of assay: functional. The following applies: read-out: ED50 (the source's name).
A further assay deals with HCT-15. In words: Cytotoxicity against human HCT-15 cells. Type of assay: functional. The settings on record: read-out: ED50 (the source's name).
In assay [1] the test system is Simian virus 40. In words: Inhibition of SV40 DNA replication in human HeLa cells. Type of assay: functional, organism-based. The settings on record: Betapolyomavirus macacae. Summed up: (§1)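 Cell-free SV40 replication using HeLa cytosolic extract, SV40 T-Ag (0.6 µg) and SV40 origin pUC DNA (0.3 µg). Buffer is 40 mM creatine phosphate-di-Tris pH 7.7, creatine kinase, 7 mM MgCl2, 0.5 mM DTT, 4 mM ATP, rNTPs, dNTPs and 25 µM [3H]dTTP. Incubated 90 min at 37 °C; acid-insoluble radioactivity measured. Products separated on 1% agarose gel and autoradiographed.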

For assay [2], the system named is Simian virus 40. In words: Inhibition of SV40 DNA replication in human HeLa cells at 800 uM. Type of assay: functional. The settings on record: Betapolyomavirus macacae, read-out: INH. Summed up:
as §1

The target in assay [3] is T1, DNA topoisomerase 1 (Homo sapiens) (UniProt P11387).
T1 sequence (whole entry): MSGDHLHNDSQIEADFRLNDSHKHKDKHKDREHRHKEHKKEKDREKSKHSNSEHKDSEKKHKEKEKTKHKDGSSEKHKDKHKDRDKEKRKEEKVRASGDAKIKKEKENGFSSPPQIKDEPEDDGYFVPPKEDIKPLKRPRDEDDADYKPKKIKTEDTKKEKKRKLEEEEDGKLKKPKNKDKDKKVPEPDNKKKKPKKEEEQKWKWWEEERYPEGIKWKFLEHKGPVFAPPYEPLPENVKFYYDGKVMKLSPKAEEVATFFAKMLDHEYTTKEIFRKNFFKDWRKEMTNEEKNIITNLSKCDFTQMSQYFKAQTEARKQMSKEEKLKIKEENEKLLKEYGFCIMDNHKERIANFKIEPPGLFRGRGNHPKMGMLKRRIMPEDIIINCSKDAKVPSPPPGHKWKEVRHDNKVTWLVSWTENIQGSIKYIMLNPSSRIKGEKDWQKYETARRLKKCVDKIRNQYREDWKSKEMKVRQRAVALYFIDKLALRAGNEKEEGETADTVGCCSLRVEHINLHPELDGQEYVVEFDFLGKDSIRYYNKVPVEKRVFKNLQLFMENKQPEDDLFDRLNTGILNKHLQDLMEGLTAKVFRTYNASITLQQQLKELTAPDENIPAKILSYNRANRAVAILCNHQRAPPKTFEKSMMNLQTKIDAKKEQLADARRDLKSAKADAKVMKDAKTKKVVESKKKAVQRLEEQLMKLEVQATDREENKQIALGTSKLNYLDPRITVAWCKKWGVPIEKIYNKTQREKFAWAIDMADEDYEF
The assay is described as follows: Inhibition of human DNA topoisomerase 1 assessed as effect on relaxation of superhelical plasmid.

The structures appear in SMILES notation. In brackets after ≈: the same amount, converted by molar mass. Activity calls are given as the source filed them. No cut-off for these calls is given here.

In the case of `CCCCCCC(C)CCCCCCCCCOC[C@H](O)COC1[C@@H](O)[C@H](O)[C@@H](O)[C@@H]1O` (stereo partly drawn) [SACROTRIDE A], the EC50 was greater than 10 µg/mL in the assay on A549; 9.5 µg/mL (≈ 20.5 µM) in the assay on SK-OV-3; greater than 10 µg/mL in the assay on SK-MEL-2; 9.8 µg/mL (≈ 21.2 µM) in the assay with XF498; 9.4 µg/mL (≈ 20.3 µM) in the assay on HCT-15. Moreover, the Activity entry in the assay with Simian virus 40 [1] was “Dose-dependent effect”. Moreover, in the assay with Simian virus 40 [2], the inhibition at 800 µM is greater than 90%. The result in assay [3] was inactive.

The values above are taken from ChEMBL document CHEMBL1141853, “A cyclitol derivative as a replication inhibitor from the marine sponge Petrosia sp” (1999).
